# In all, about 360,000 compounds went through this assay and about 1,400 (0.39%) were called active. This is one part of a sample in which actives are shown more often than they occur. Unmarked numbers belong to inactive results.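 The calls were made as follows: active = pattern-corrected inhibition above about 35%, with an unprinted fluorescence ratio check between 0.5 and 1.5 (limit read from the data, passing the limit was not always enough); inactive = the rest.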
# Target: COP9 signalosome complex subunit 5 (Homo sapiens) (UniProt Q92905)
# Assay: CSN5 deneddylase inhibitors on cullin-RING ligase – biochemical, fluorescence polarization, uHTS, primary screen (AID 651999);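 also: 0% = enzyme with substrate and 100% = substrate without enzyme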
# Conditions: Purified CSN, SCF-Nedd8-OG deneddylation, at 12.5 µM, active compounds read high
# Outline: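 Material: human Csn5 produced in HEK293T cells; Input: enzyme 0.24 nM; Reagent: SCFSkp2-Nedd8OG substrate at 10 nM final; Dosing: 12.5 µM compound; Incubation: 90 min reaction at room temperature; Detection: fluorescence polarization of the substrate; Evaluation: % inhibition of substrate cleavage by Csn5; Control set: substrate-only high control, full reaction low control.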
# Chain of COP9 signalosome complex subunit 5 (Homo sapiens) (Q92905 whole entry, looked up, one chain of several): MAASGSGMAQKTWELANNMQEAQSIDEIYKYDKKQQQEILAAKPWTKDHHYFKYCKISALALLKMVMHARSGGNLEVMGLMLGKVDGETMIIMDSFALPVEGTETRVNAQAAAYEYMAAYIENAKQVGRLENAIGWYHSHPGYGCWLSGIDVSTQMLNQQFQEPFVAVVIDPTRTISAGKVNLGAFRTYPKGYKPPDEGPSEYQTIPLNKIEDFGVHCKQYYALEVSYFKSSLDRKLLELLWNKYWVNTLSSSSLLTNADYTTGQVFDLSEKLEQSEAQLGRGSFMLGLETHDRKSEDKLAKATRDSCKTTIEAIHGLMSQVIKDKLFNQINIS
row,SMILES,inhibition
1,CCCSc1nc2sc3c(c2c(=O)n1-c1ccc(OC)cc1)CCN(C)C3,7.27%
2,COc1ccc(N2CCN(C(=O)CNS(=O)(=O)c3ccc(C)c(C)c3)CC2)cc1,-4.8%
3,O=C(COc1ccc([N+](=O)[O-])cc1)Nc1ccc(N2CCCC2)cc1,45.2% (active)
4,COc1ccc2c(c1)OC(O)(C(F)(F)C(F)F)CC2=O (centres undefined),2.02%
5,CC1CC(C)CN(C(=O)CCNC(=O)Cn2cnc3ccccc3c2=O)C1 (centres undefined),-0.46%
6,C/C(=N\N=C(N)N)c1ccc(Cl)cc1,-1.16%
7,O=c1ccc(-c2ccc(S(=O)(=O)Nc3ccccc3)o2)n[nH]1,6.31%
8,CCc1nc2c(=O)[nH]cnc2o1,-0.47%
9,CSCCC(NS(=O)(=O)c1ccc(C)cc1)C(=O)N(C)CC(=O)Nc1ccccc1Br (centres undefined),1.95%
10,Cc1sc2ncnc(SCC(=O)Nc3ccc(CN4CCCC4)cc3)c2c1C,108% (active)
11,COc1cccc2c1C(=O)c1c(O)c3c(c(O)c1C2=O)CC(O)(C(C)=NNC(=O)c1ccc(Cl)c(Cl)c1)CC3OC1CC(N)C(O)C(C)O1 (centres undefined),-72.5%
12,O=C(CCN1C(=O)/C(=C/c2cccs2)SC1=S)NNC(=O)c1cccc(O)c1,51.4% (active)
13,COc1cccc(NC(=O)CN(C)C(=O)c2ccccc2CCc2ccccc2)c1,4.75%
14,COc1ccc(-n2nnc3c(=O)n(CC(=O)N4CCC(Cc5ccccc5)CC4)cnc32)cc1,-0.9%
15,Fc1ccc(-n2c(Cc3ccccc3)nnc2SCc2nc(-c3ccc(Cl)cc3)no2)cc1,5.36%
16,COc1ccccc1CNC(=O)CCCNS(=O)(=O)c1cccc2nsnc12,1.39%
17,O=C1CC(c2c(F)cccc2Cl)C(n2cncn2)C(O)=C1C1NCCc2ccccc21 (centres undefined),-3.94%
18,O=C1Nc2cc(C(=O)N3CCN(c4ccc(F)cc4)CC3)ccc2NC1CSCc1cccc(F)c1 (centres undefined),51.2% (active)
19,CC/C(Cc1ccccc1)=N/NC(=O)CCn1nnc2ccccc21,1.26%
20,COc1cccc(C(O)c2ncc(-c3ccc4ccccc4c3)[nH]2)c1 (centres undefined),-4.1%
21,O=C(NCCCn1ccnc1)c1cc2c(s1)CCCC2,0.16%
22,COC(=O)N/N=C/c1c[n+]([O-])c2ccccc2[n+]1[O-],-7.07%

row,SMILES,inhibition
1,CCC(CC)C(=O)Nc1cccc(C(=O)N2CCCC2)c1,2.19%
2,CC(C)C(=O)Nc1oc(-c2ccccc2)cc1C#N,5.77%
3,O=C(CN1C(=O)CCS(=O)(=O)c2ccccc21)NCc1ccc(F)cc1,2.38%
4,COc1ccc(C2OCC3(CO2)SC(=O)NC3=O)cc1OC (centres undefined),-7.79%
5,CC(Oc1ccccc1)C(=O)Nc1oc(-c2ccco2)c(-c2ccco2)c1C#N (centres undefined),38.5% (active)
6,CCc1nc2ccc(C(=O)N(C)CCN(C)C)cn2c1N(CC)CCOC,-0.82%
7,C#CCOCCOCCOCCNc1nc(N2CCOCC2)nc(N2CCN(C(=O)[C@H](Cc3ccc(O)cc3)n3cc(CCO)nn3)CC2)n1,-2.16%
8,NC(=S)c1ccc(C(N)=S)o1,2.12%
9,Cn1c2ccccc2c2cc(/C=C(\NC(=O)c3ccccc3)C(=O)NCC(=O)O)ccc21,60.8% (active)
10,O=C(Oc1c(-c2ccco2)oc2ccccc2c1=O)c1cccnc1,-1.72%
11,CN(CC(=O)NC1CCCCC1)S(=O)(=O)c1cccc2cccnc12,-6.5%
12,CCC(C)[C@@H](C(=O)N1CCNCC1)n1cc(CCCCN)nn1 (some centres undefined),-2.15%
13,CCC(C)(C)n1nnnc1CN1CCN(c2nc3ccc(C)cc3cc2C#N)CC1,1.36%
14,CS(=O)(=O)c1ccc(-c2nnn(CC(=O)Nc3ccc4c(c3)OCCO4)n2)cc1,0.36%
15,COc1ccc(-n2c(SCC(=O)Nc3sc4c(c3C#N)CCCC4)nnc2-c2ccc(O)cc2)cc1,50.2% (active)
16,CCOC(=O)[C@]12CCCC=C1N(CCC1=CCCCC1)C(=O)[C@H](CC(=O)N1CCN(C(=O)c3ccco3)CC1)C2,-3.01%
17,CCOc1ccc(-n2c(SCC(=O)Nc3ccc(OC)cc3)nc3sc4c(c3c2=O)CCN(C)C4)cc1,102% (active)
18,Cn1ccc(=Nc2ccc(NC(=O)c3ccc(N=c4ccn(C)c5ccc([N+](=O)[O-])cc45)cc3)cc2)cc1,114% (active)
19,Cc1cc2nc(-c3ccco3)c(Cc3cccc(F)c3)n2c(C)c1Br,38.5% (active)
20,CCC(C)Cn1c(O)cc2nn(-c3nc4ccccc4s3)c(=O)c-2c1C (centres undefined),35.4% (active)
21,O=C(O)CC(c1ccccc1F)N1Cc2ccccc2C1=O (centres undefined),-0.99%
22,COc1ccc(NC2=CC(=S)NC(C)(C)C2)cc1,42.9% (active)

# Source: PubChem BioAssay AID651999 (Sanford-Burnham Center for Chemical Genomics, 2013)
